The values that follow come from ChEMBL document CHEMBL1143978, “Novel 1,3,4-thiadiazolium-2-phenylamine chlorides derived from natural piperine as trypanocidal agents: chemical and biological studies” (Bioorg Med Chem, 2008).

For data set [1], the system named is Trypanosoma cruzi. Put plainly: Antiparasitic activity against Trypanosoma cruzi Y epimastigote. It counts as functional, organism-based. Summed up:
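Y-strain epimastigotes (1×10^5 cells) grown in BHI with hemin, folic acid and 5% heat-inactivated FCS at 28 °C, with or without compound. DMSO final was 0.05%, and controls contained the same DMSO. After 7 days, live parasites were counted directly in a Neubauer chamber. IC50 is the mean of triplicate experiments.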

A short description of data set [2]: Cytotoxicity against mouse macrophages after 72 hrs. It counts as cell-based, Macrophage. To be noted: read-out: LD50. An outline of the steps: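 Murine peritoneal macrophages seeded at 1.10⁶ cells/well in RPMI with 10% FCS and allowed to attach 24 h at 37 °C. Exposed 72 h to compounds in DMSO (final solvent at most 0.05%). Washed with PBS, trypan blue added (final 0.01%), and 200 cells counted in a Neubauer chamber for membrane permeability. IC50 is the mean of triplicate experiments.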

Data set [3] relates to Trypanosoma cruzi. Nature of the data set: Antiparasitic activity against Trypanosoma cruzi Y amastigotes. It counts as functional, organism-based. Summed up: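 Resident peritoneal macrophages from uninfected BALB/c mice, once adhered, infected with T. cruzi metacyclic trypomastigotes at 10:1 parasite/macrophage for 1 h at 37 °C, 5% CO2. Free parasites washed off with PBS, then 72 h with compound at […]. Methanol-fixed, Giemsa-stained. 200 cells counted in triplicate for % infected cells, amastigotes per macrophage and endocytic index.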

For data set [4], the system named is Trypanosoma cruzi. Put plainly: Antiparasitic activity against Trypanosoma cruzi Y trypomastigotes. It counts as functional, organism-based.

Molecules are shown by their SMILES.

Take `c1ccc(Nc2n[n+](-c3ccccc3)c(CCCCc3ccc4c(c3)OCO4)s2)cc1`: inhibition in data set [1] was half-maximal at 31.5 µM (IC50). In data set [1], `c1ccc(Nc2n[n+](-c3ccccc3)c(-c3ccc4c(c3)OCO4)s2)cc1` returned a 50% inhibitory concentration (IC50) of 113 µM. `O=C(/C=C/C=C/c1ccc2c(c1)OCO2)N1CCCCC1` [PIPERINE]: the IC50 in data set [1] was found to be 7.31 µM; in data set [3], 4.91 µM. The CC50 at 72 h in data set [2] was determined as 20 µM.

For `O=[N+]([O-])c1cc2c(cc1CCCCc1sc(Nc3ccccc3)n[n+]1-c1ccccc1)OCO2`, the IC50 in data set [1] is 45.2 µM.

In data set [1], `O=[N+]([O-])c1cc2c(cc1CCc1sc(Nc3ccccc3)n[n+]1-c1ccccc1)OCO2` showed a half-inhibitory concentration (IC50) of 40.8 µM. For `C(/C=C/c1sc(Nc2ccccc2)n[n+]1-c1ccccc1)=C\c1ccc2c(c1)OCO2`, the IC50 in data set [1] was 10.8 µM; in data set [3], 1.35 µM; in data set [4], 6.7 µM. The CC50 at 72 h in data set [2] is 38.6 µM. On to `c1ccc(Nc2n[n+](-c3ccccc3)c(CCc3ccc4c(c3)OCO4)s2)cc1`, for which the 50% inhibitory concentration (IC50) in data set [1] is 83.4 µM. `O=C(Cn1ccnc1[N+](=O)[O-])NCc1ccccc1` [BENZNIDAZOLE]: the IC50 came out at 2.51 µM in data set [3] and 6.61 µM in data set [4].

Turning to `O=[N+]([O-])c1cc2c(cc1-c1sc(Nc3ccccc3)n[n+]1-c1ccccc1)OCO2`, the IC50 in data set [1] came to 13.4 µM. Besides, the CC50 at 72 h in data set [2] turned out to be 6.62 µM. `C(=C\c1sc(Nc2ccccc2)n[n+]1-c1ccccc1)/c1ccc2c(c1)OCO2` returned a 50% inhibitory concentration (IC50) in data set [1] of 4.13 µM. The CC50 at 72 h in data set [2] was 1.95 µM. In turn, `O=[N+]([O-])c1cc2c(cc1/C=C/c1sc(Nc3ccccc3)n[n+]1-c1ccccc1)OCO2` displayed an IC50 in data set [1] of 0.64 µM. Further, the CC50 at 72 h in data set [2] was found to be 1.08 µM.
